Reference: ChEMBL document CHEMBL2346655, “Synthesis and in vitro biological evaluation of 2,6,9-trisubstituted purines targeting multiple cyclin-dependent kinases” (Eur J Med Chem, 2013)
The source made the active and inactive calls. No cut-off for these calls is given here.

Columns and labels:
HCT-116 [1] = assay: Cell cycle arrest in human HCT116 cells assessed as accumulation at G1 phase at 0.2 uM after 24 hrs by propidium iodide staining-based flow cytometric analysis (reference value: 48.8%); assay type: functional
Summary of the method: (§1)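 Sub-confluent cells treated at several concentrations for 24 h, then pulsed with 10 μM BrdU for 30 min at 37 °C before harvest. Cells were PBS-washed, fixed in 70% ethanol, denatured in 2 M HCl and neutralized. Stained with fluorescein anti-BrdU and propidium iodide; DNA content read by flow cytometry with 488 nm excitation.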

G-361 [2] = assay: Ratio of roscovitine IC50 to compound IC50 for human G361 cells; assay type: functional
Summary of the method: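 Cytotoxicity IC50s underlying the ratio: cells treated in triplicate with three-fold compound dilutions for 72 h, then Calcein AM added and live-cell fluorescence read at 485/538 nm (ex/em).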

[3] = biological target: Cyclin-dependent kinase 7/ cyclin H (Homo sapiens, UniProt P50613); assay: Inhibition of CDK7/CyclinH/MAT1 (unknown origin) using (YSPTSPS)2KK as substrate; assay type: protein-complex assay
Summary of the method: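 Buffer was 60 mM HEPES-NaOH pH 7.5, 3 mM MgCl2, 3 mM MnCl2, vanadate, DTT and PEG. Reactions were stopped with H3PO4 and spotted on P-81 paper, which was then washed. Radioactivity was imaged; IC50 taken from dose–response curves.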

G-361 [4] = assay: Cytotoxicity against human G361 cells assessed as reduction in number of viable cells after 72 hrs by fluorescence assay; assay type: functional, cell-based; details: G-361, 72 h
Summary of the method: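 Three-fold compound dilutions tested in triplicate on cultured cells for 72 h. Viable cells detected by adding Calcein AM and reading fluorescence at 485/538 nm (ex/em).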

K562 [5] = assay: Induction of apoptosis in human K562 cells assessed as change in PUMA level up to 5 uM after 24 hrs by immunoblotting analysis; assay type: functional, cell-based
Summary of the method: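 Cells were treated for 24 h, harvested directly into Laemmli sample buffer, and run on SDS-PAGE. Proteins were blotted to nitrocellulose, blocked, probed overnight with primary antibodies, then with peroxidase-linked secondaries. Bands were detected by ECL with a CCD camera. PCNA and tubulin served as loading references.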

[6] = biological target: T1, CDK9/cyclin T1 (Homo sapiens) (UniProt O60563+P50750); assay: Inhibition of CDK9/CyclinT1 in human ARN8 cells assessed as increase in p53-dependent transcriptional activity at 2 uM after 24 hrs by beta-galactosidase reporter gene assay; assay type: cell-based
Summary of the method: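 Arn-8 human melanoma cells stably carrying p53-responsive pRGCΔfoslacZ reporter; 24 h compound exposure, then permeabilized with 0.3% Triton X-100 for 15 min. 4-Methylumbelliferon-β-D-galactopyranoside added (80 μM final); fluorescence read at 355/460 nm (ex/em) after 1 h as β-galactosidase activity.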

[7] = biological target: T1, CDK9/cyclin T1 (Homo sapiens); assay: Inhibition of CDK9/CyclinT1 in human HCT116 cells assessed as increase in p53 expression at 1 to 5 uM after 24 hrs by immunoblotting analysis; assay type: cell-based; details: HCT-116
Summary of the method: (§2)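 Immunoblot: cells lysed by harvesting in Laemmli sample buffer, proteins run on SDS-PAGE, electroblotted to nitrocellulose, blocked, primary antibodies overnight, peroxidase-conjugated secondaries, ECL detection by CCD camera. Antibodies included anti-phospho RNA polymerase II (S2), anti-RNA polymerase II (ARNA-3), anti-p53 (DO-1), anti-p21waf1 (118), anti-PCNA.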

[8] = biological target: T1, CDK9/cyclin T1 (Homo sapiens); assay: Inhibition of CDK9/CyclinT1-mediated phosphorylation of RNA polymerase 2 at Ser2 in human K562 cells up to 25 uM after 24 hrs by immunoblotting analysis; assay type: cell-based; summary of the method: as §2
[9] = biological target: T1, CDK9/cyclin T1 (Homo sapiens); assay: Inhibition of CDK9/CyclinT1-mediated phosphorylation of RNA polymerase 2 at Ser2 in human HCT116 cells up to 25 uM after 24 hrs by immunoblotting analysis; assay type: cell-based; details: HCT-116; summary of the method: as §2
K562 [10] = assay: Cell cycle arrest in human K562 cells assessed as accumulation at S phase after 24 hrs by BrdU incorporation assay; assay type: functional, cell-based
Summary of the method: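 Sub-confluent cells were exposed to compound for 24 h, then pulse-labeled with 10 μM BrdU for 30 min at 37 °C. After ethanol (70%) fixation and 2 M HCl denaturation, cells were stained with fluorescein anti-BrdU antibody plus propidium iodide. The BrdU-positive S-phase fraction was quantified by flow cytometry (488 nm laser).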

K562 [11] = assay: Cell cycle arrest in human K562 cells assessed as accumulation at G1 phase at 5 uM after 24 hrs by propidium iodide staining-based flow cytometric analysis (reference value: 47.3%); assay type: functional; summary of the method: as §1
K562 [12] = assay: Cell cycle arrest in human K562 cells assessed as accumulation at subG1 phase at 5 uM after 24 hrs by propidium iodide staining-based flow cytometric analysis (reference value: 2.4%); assay type: functional; summary of the method: as §1
K562 [13] = assay: Cell cycle arrest in human K562 cells assessed as accumulation at S phase at 1 uM after 24 hrs by propidium iodide staining-based flow cytometric analysis (reference value: 38.8%); assay type: functional; summary of the method: as §1
K562 [14] = assay: Cell cycle arrest in human K562 cells assessed as accumulation at subG1 phase at 1 uM after 24 hrs by propidium iodide staining-based flow cytometric analysis (reference value: 2.4%); assay type: functional; summary of the method: as §1
HCT-116 [15] = assay: Cell cycle arrest in human HCT116 cells assessed as accumulation at G1 phase at 5 uM after 24 hrs by propidium iodide staining-based flow cytometric analysis (reference value: 48.8%); assay type: functional; summary of the method: as §1

Chain of Cyclin-dependent kinase 7/ cyclin H (P51946 whole entry): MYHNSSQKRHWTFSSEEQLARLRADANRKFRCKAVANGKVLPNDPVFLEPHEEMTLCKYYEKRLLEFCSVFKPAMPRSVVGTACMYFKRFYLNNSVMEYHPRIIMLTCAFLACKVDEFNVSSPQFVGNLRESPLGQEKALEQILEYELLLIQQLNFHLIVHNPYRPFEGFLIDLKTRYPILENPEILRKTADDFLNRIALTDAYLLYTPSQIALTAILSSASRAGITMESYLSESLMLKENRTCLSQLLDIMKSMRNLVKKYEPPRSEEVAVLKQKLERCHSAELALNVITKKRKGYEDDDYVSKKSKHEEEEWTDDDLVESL
Chain of Cyclin-dependent kinase 7/ cyclin H (P50613 whole entry): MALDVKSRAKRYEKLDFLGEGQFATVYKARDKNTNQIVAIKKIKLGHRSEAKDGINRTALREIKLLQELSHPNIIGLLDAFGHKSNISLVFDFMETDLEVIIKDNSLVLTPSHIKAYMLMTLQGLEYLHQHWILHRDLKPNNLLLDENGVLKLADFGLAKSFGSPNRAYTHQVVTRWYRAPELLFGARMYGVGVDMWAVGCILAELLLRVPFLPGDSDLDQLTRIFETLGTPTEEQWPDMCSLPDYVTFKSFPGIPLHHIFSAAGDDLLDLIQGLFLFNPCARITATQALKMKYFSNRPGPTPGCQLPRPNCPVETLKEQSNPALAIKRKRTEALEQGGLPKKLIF

CC[C@@H](Nc1nc(NCc2cc(Cl)ccc2O)c2ncn(C(C)C)c2n1)C(C)O (mixture of isomers)
Activity (HCT-116 [1]): 45.6%
Ratio IC50 (G-361 [2]): >9
IC50 [3]: 97 nM
IC50 (G-361 [4]): 2300 nM
Activity (K562 [5]): inactive
inhibition [6]: Active
inhibition [7]: Active
inhibition [8]: Active
inhibition [9]: Active
Activity (K562 [10]): Dose-dependent effect
Activity (K562 [11]): 40.7%
Activity (K562 [12]): 10.9%
Activity (K562 [13]): 39.8%
Activity (K562 [14]): 3.3%
Activity (HCT-116 [15]): 29.5%
